# Measured values of several laboratories.
# Protocols differ between the studies behind these lines.
Compound,organism,assay,test system,conditions,quantity,result
CCN(Cc1cnc2nc(N)nc(N)c2n1)c1ccc(C(=O)N2CCC(C(=O)OC)CC2)cc1,Trypanosoma brucei,"parasite growth, resazurin",,"10 µM, 72 h",inhibition,31%
CS(=O)(=O)Nc1cccc(-n2c(/C=C/c3ccc(F)cc3)nc3ccccc3c2=O)c1,Enterococcus faecium,"microbial growth, broth dilution",NCTC7171,,MIC,> 128 µg/mL
Cl.NCCCc1ccc(Oc2ccc(-c3noc(-c4ccc(O)cc4)n3)cc2)cc1,Enterococcus faecium,"microbial growth, broth dilution",,24 h,MIC,2 µg/mL
N#CCNC(=O)c1ccc(-c2ccnc(Nc3ccc(N4CCOCC4)cc3)n2)cc1,Plasmodium berghei,"parasite growth, luciferase",human,liver stage,IC50,550 nM
O=C(O)c1cn(C2CC2)c2cc(N3CCNCC3)c(F)cc2c1=O,Mycobacterium intracellulare,microbial killing,ATCC23068,,MBC,3 µM
C[C@@H]1[C@H](O)[C@@H](C)/C=C/C=C/C=C/C=C/C=C/C=C/C=C/[C@H](O[C@@H]2O[C@H](C)[C@@H](O)[C@H](N)[C@@H]2O)C[C@@H]2O[C@](O)(C[C@@H](O)C[C@@H](O)[C@H](O)CC[C@@H](O)C[C@@H](O)CC(=O)O[C@H]1C)C[C@H](O)[C@H]2C(=O)O,Candida albicans,"microbial growth, broth dilution",ATCC90028,,IC50,0.27 µg/mL
O=C(Nc1ccccc1-c1ccc(F)c(F)c1)c1nccnc1C(F)(F)F,Monilinia fructicola,microbial growth,,,EC50,0.11 µg/mL
CNC(=O)c1cc(Oc2ccc(NC(=O)Nc3ccc(Cl)c(C(F)(F)F)c3)cc2)ccn1,Plasmodium berghei,"parasite growth, luciferase",human,liver stage,IC50,1400 nM
CS(=O)(=O)c1ccc(/C=C/c2nc3ccccc3c(=O)n2-c2cccc(C(=O)O)c2)cc1,Enterococcus faecium,"microbial growth, broth dilution",NCTC7171,,MIC,> 128 µg/mL
Cl.NCCc1ccccc1Oc1ccc(-c2noc(-c3ccc(O)cc3)n2)cc1,Enterococcus faecium,"microbial growth, broth dilution",,24 h,MIC,8 µg/mL
CS(=O)(=O)CCNCc1ccc(-c2ccc3ncnc(Nc4ccc(OCc5cccc(C(F)(F)F)c5)cc4)c3c2)o1,Trypanosoma brucei,parasite growth,,,EC50,2000 nM
CCn1c(-c2nonc2N)nc2c(C#CC(C)(C)O)ncc(OC3CCNCC3)c21,Plasmodium berghei,"parasite growth, luciferase",human,liver stage,IC50,7300 nM
CCCCCCCCCCCCCC(O)CC(O)CO (stereo not drawn),Candida albicans,"microbial growth, broth dilution",ATCC90028,,IC50,> 200 µg/mL
NC(=O)c1cccc(-n2c(/C=C/c3ccc(Cl)cc3)nc3ccncc3c2=O)c1,Enterococcus faecium,"microbial growth, broth dilution",NCTC7171,,MIC,> 128 µg/mL
Cl.Oc1ccc(-c2nc(-c3ccc(Oc4ccc5c(c4)CNCC5)cc3)no2)cc1,Enterococcus faecium,"microbial growth, broth dilution",,24 h,MIC,4 µg/mL
CC1=C(C(=O)Nc2ccc3[nH]ncc3c2)C(c2ccc3ccccc3c2)CC(=O)N1 (stereo not drawn),Trypanosoma brucei,parasite growth,,,EC50,3980 nM
N#Cc1ccc(/C=C/c2nc3ccccc3c(=O)n2-c2cccc(C(=O)NCCC(=O)O)c2)cc1,Enterococcus faecium,"microbial growth, broth dilution",NCTC7171,,MIC,> 128 µg/mL
O=S(=O)(CCOCc1ccc(-c2ccc3ncnc(Nc4ccc(OCc5cccc(F)c5)c(Cl)c4)c3c2)o1)c1ccccc1,Trypanosoma brucei,parasite growth,,,EC50,1580 nM
N#Cc1ccc(/C=C/c2nc3ccccc3c(=O)n2-c2cccc(C(=O)NCc3cccnc3)c2)cc1,Enterococcus faecium,"microbial growth, broth dilution",NCTC7171,,MIC,> 128 µg/mL
Cl.NCc1ccccc1Oc1ccc(-c2noc(-c3ccc(O)cc3)n2)cc1,Enterococcus faecium,"microbial growth, broth dilution",,24 h,MIC,8 µg/mL
NS(=O)(=O)c1ccc(N/N=C2\C(=O)Nc3ccc4ncccc4c32)cc1,Trypanosoma brucei,parasite growth,,,EC50,79.4 nM
C=CCCCCCCCCCCCC(O)CC(O)CO (stereo not drawn),Candida albicans,"microbial growth, broth dilution",ATCC90028,,IC50,> 200 µg/mL
CC1=C(C(=O)Nc2ccc3[nH]ncc3c2)C(c2ccc(Cl)c(Cl)c2)CC(=O)N1 (stereo not drawn),Trypanosoma brucei,parasite growth,,,EC50,25100 nM
CNCCc1ccc(Oc2ccc(-c3noc(-c4ccc(O)cc4)n3)cc2)cc1.Cl,Enterococcus faecium,"microbial growth, broth dilution",,24 h,MIC,4 µg/mL
C[C@@H]1[C@H](O)[C@@H](C)/C=C/C=C/C=C/C=C/C=C/C=C/C=C/[C@H](O[C@@H]2O[C@H](C)[C@@H](O)[C@H](N)[C@@H]2O)C[C@@H]2O[C@](O)(C[C@@H](O)C[C@@H](O)[C@H](O)CC[C@@H](O)C[C@@H](O)CC(=O)O[C@H]1C)C[C@H](O)[C@H]2C(=O)O,Candida albicans,microbial killing,ATCC90028,,MFC,2.5 µg/mL
COc1ncccc1CNc1cccc(-n2c(/C=C/c3ccc(C#N)cc3)nc3ccccc3c2=O)c1,Enterococcus faecium,"microbial growth, broth dilution",NCTC7171,,MIC,> 128 µg/mL
COc1cc2ncn(-c3cc(O[C@H](C)c4ccccc4Cl)c(C(N)=O)s3)c2cc1OC,Plasmodium berghei,"parasite growth, luciferase",human,liver stage,IC50,7000 nM
Cl.NCc1ccc(Oc2ccc(-c3noc(-c4ccc(O)cc4)n3)cc2)cc1,Enterococcus faecium,"microbial growth, broth dilution",,24 h,MIC,4 µg/mL
O=C(O)c1ccc(-c2c[nH]c3ncc(-c4ccccc4)cc23)cc1C1CCCC1,Plasmodium berghei,"parasite growth, luciferase",human,liver stage,IC50,1200 nM
C[C@@H]1[C@H](O)[C@@H](C)/C=C/C=C/C=C/C=C/C=C/C=C/C=C/[C@H](O[C@@H]2O[C@H](C)[C@@H](O)[C@H](N)[C@@H]2O)C[C@@H]2O[C@](O)(C[C@@H](O)C[C@@H](O)[C@H](O)CC[C@@H](O)C[C@@H](O)CC(=O)O[C@H]1C)C[C@H](O)[C@H]2C(=O)O,Candida albicans,microbial growth,ATCC90028,,IC50,300 nM
O=C(Nc1ccc(Oc2ccc3nc(NC(=O)c4ccco4)[nH]c3c2)cc1)Nc1cc(C(F)(F)F)ccc1F,Trypanosoma brucei,parasite growth,,,EC50,2510 nM
N#Cc1ccc(/C=C/c2nc3ccccc3c(=O)n2-c2cccc(CC(=O)O)c2)cc1,Enterococcus faecium,"microbial growth, broth dilution",NCTC7171,,MIC,> 128 µg/mL
CN1CCC(n2cnc(-c3ccc(F)cc3)c2-c2ccnc(Nc3ccccc3)n2)CC1,Trypanosoma brucei,parasite growth,,,EC50,501 nM
O=C(O)c1cn(C2CC2)c2cc(N3CCNCC3)c(F)cc2c1=O,Mycobacterium intracellulare,"microbial growth, resazurin",ATCC23068,,IC50,0.4 µg/mL
N#Cc1ccc(/C=C/c2nc3ccncc3c(=O)n2-c2cccc(C(=O)O)c2)cc1,Enterococcus faecium,"microbial growth, broth dilution",NCTC7171,,MIC,> 128 µg/mL
NS(=O)(=O)c1ccc(NC=C2C(=O)Nc3ccc4ncsc4c32)cc1,Trypanosoma brucei,parasite growth,,,EC50,12600 nM
